Screens as filed in PubChem BioAssay.
Hits are enriched below; roughly 1.5% of the tested compounds scored in any of these assays.
APJ ag – agonists of human APJ apelin receptor | P35414 | CHO-K1 APJ PathHunter beta-arrestin, luminescence; 0% DMSO wells, 100% apelin | activation, % at 20 µM | 0.11% of 330,000 active | AID 2520;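 active means activation more than six SD over the plate average, tested at 20 µM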;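 further: 0% = DMSO alone and 100% = apelin-13 at 10 nM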
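Incubation: overnight seeding, 90 min compound at 25 °C, 1 h detection; test system: PathHunter CHO-K1 APJ (AGTRL-1) beta-arrestin reporter cells; amount: 1000 cells/well; doses: one dose, 20 µM compound, 1% DMSO; measured by: beta-gal luminescence; measure: agonist-driven arrestin binding to APJ; benchmarks: negative DMSO alone, positive Apelin-13 at 10 nM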
APJ antag – antagonists of human APJ apelin receptor. P35414. CHO-K1 APJ beta-arrestin complementation, luminescence. inhibition, % at 20 µM. 0.32% of 330,000 active. AID 2521;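 active means inhibition above about 40% at 20 µM, limit read from the data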;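 further: cells challenged with 10 nM apelin-13 agonist together with compound; plate controls were apelin-13 plus DMSO wells for no effect and DMSO wells lacking apelin-13 for full effect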
CXCR6 block – inhibitors of human CXCR6 receptor | O00574 | CHO-K1 PathHunter CXCR6 beta-arrestin, luminescence | inhibition, % at 20 µM | 0.36% of 360,000 active | AID 602244; in the data active means inhibition above about 34%, passing the limit was not always enough;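 further: antagonist mode with CXCL16 agonist at 10 nM final; 0% = 10 nM CXCL16 with DMSO and 100% = unstimulated wells without agonist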
CCR6 antag – blocks CCL20-driven beta-arrestin recruitment at human CCR6 | P51684 | AID 493098 | inhibition, % at 20 µM | 0.49% of 340,000 active | CHO-K1 CCR6 PathHunter beta-arrestin, luminescence, CCL20-stimulated;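 active means compounds whose inhibition of the agonist-driven luminescence signal at 20 µM reaches about 50%, limit read from the data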;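 further: cells stimulated with CCL20 at 14 nM final; plate controls were DMSO with CCL20 for no effect and DMSO without agonist for full effect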
Target sequence (P51684 whole entry, looked up): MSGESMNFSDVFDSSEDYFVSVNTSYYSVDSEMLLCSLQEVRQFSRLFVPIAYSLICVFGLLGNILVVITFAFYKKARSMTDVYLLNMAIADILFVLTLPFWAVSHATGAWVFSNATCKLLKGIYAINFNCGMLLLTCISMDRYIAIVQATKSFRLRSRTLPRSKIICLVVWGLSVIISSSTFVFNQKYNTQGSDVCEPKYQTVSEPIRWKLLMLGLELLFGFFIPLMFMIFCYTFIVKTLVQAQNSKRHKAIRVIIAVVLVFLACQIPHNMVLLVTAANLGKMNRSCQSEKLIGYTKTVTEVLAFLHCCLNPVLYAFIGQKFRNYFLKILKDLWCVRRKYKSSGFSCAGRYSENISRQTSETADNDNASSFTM
EBI2 block – EBI2 (human) antagonism; EBI2 beta-arrestin recruitment, luminescence, 7a,25-OHC stimulated; P32249; 0.81% of 360,000 active; AID 651636; inhibition, % at 5 µM; in the data active means inhibition above about 38%;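 further: enzyme fragment complementation signal reports receptor beta-arrestin coupling in cells; 0% = agonist plus DMSO wells and 100% = wells without agonist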
EBI2 antag conf – confirmation of human EBI2 receptor antagonists; shares compounds with EBI2 block; EBI2 beta-arrestin luminescence, 7a,25-OHC antagonism; inhibition, % at 5 µM; 29% of 2,400 active; AID 651997;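 active means inhibition of at least 50%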
EBI2 ag – counter-screen for EBI2 antagonists: EBI2 agonist activity. shares compounds with EBI2 block. EBI2-expressing cells, agonist mode, luminescence, 60 min; 0% vehicle, 100% 7α,25-dihydroxycholesterol control. activation, % at 5 µM. 2,400 tested, under 10 active. AID 652000;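 active means activation of at least 50%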
bGal counter – beta-galactosidase inhibition counter-screen | shares compounds with EBI2 block | purified beta-galactosidase, luminescent Galacton Star, 15 min | inhibition, % at 5 µM | 1% of 2,400 active | AID 652176;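 active means replicate-average signal at least 3 plate SD below neutral wells, shown as high inhibition, flagging enzyme-inhibiting false positives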;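 further: 0% = DMSO wells with enzyme and 100% = wells lacking enzyme; higher means stronger loss of beta-gal luminescence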
* = called active by the depositor; · = not tested or not shown.

SMILES	APJ ag	APJ antag	CXCR6 block	CCR6 antag	EBI2 block	EBI2 antag conf	EBI2 ag	bGal counter
CCOc1cc(N2CCOCC2)c(OCC)cc1NC(=O)COC(=O)c1ccccc1OC(F)F	-5	18	0	11	22	·	·	·
C[C@@H]1CN([C@H](C)CO)S(=O)(=O)c2ccc(C#Cc3ccccc3)cc2O[C@H]1CN(C)C(=O)Nc1ccc2c(c1)OCO2	·	·	4	·	33	·	·	·
O=C(/C=C1\OCc2cc(OCc3ccccc3)ccc21)OCc1ccccc1	·	·	·	·	46*	32	-1	-15
Cc1ccc(Cl)cc1N1CCN(C(=O)COc2ccc3c(c2)CCC3)CC1	-2	10	-1	10	78*	42	-1	-13
Cc1cccc(NS(=O)(=O)c2ccc3[nH]c(=O)cc(C(=O)OC(C)C(=O)Nc4ccc([N+](=O)[O-])cc4)c3c2)c1 (stereo unspecified)	0	18	1	26	47*	38	-1	9
CCOc1ccc(NC(=S)N(CCCN2CCOCC2)Cc2cn(C)c3ccccc23)cc1	-4	12	5	12	44*	10	0	7
O=C(/C=C/c1cccc(F)c1)N1CCN(c2ccccn2)CC1	-1	-22	6	4	77*	61*	0	-6
CSc1ccc(CN2CCC2(C)C(=O)Nc2cccc(Oc3ccccc3)c2)cc1 (stereo unspecified)	·	·	7	·	24	·	·	·
Cc1ccc(/C=C/C(=O)c2ccc(C)cc2)cc1	-2	-2	1	1	61*	66*	2	2
Cc1ccc(C(=O)c2cnc3cc4c(cc3c2S(=O)(=O)c2ccccc2)OCCO4)cc1	-2	16	11	7	18	·	·	·
CCC(C)[C@H]1CNC(=O)C(=O)N1CCc1cccc2ccccc12 (stereo partly specified)	·	·	1	·	11	·	·	·
COC(=O)c1c(NC(=O)CN2C(=O)c3ccccc3C2=O)sc(Cc2ccc3c(c2)OCO3)c1C	0	2	6	-8	63*	33	0	-12
CCCCNC(=O)c1nc(C2CCN(S(=O)(=O)c3ccc(OC(F)(F)F)cc3)CC2)oc1-c1ccccc1	·	·	·	·	2	·	·	·
CC(=O)Nc1ccc(C=NNc2ccc([N+](=O)[O-])cc2S(=O)(=O)Nc2ccccc2C(=O)O)cc1	-4	12	22	34	3	·	·	·
Cc1cc(OCC(=O)N2CCN(c3ccccn3)CC2)cc(C)c1Br	3	-5	5	-3	62*	65*	1	-2
CC(C)CCNC(=O)Cc1csc(-c2ccccc2)n1	2	-3	-5	9	-10	·	·	·
O=c1[nH]c(CN2CCN(S(=O)(=O)c3ccc4ccccc4c3)CC2)nc2ccccc12	-1	-5	-4	10	53*	25	4	5
COc1ccccc1N1CCN(C(=O)c2ccc3[nH]c(C)c(C)c3c2)CC1	-2	-14	3	10	76*	45	0	-12
CC(C)(C)C(=O)CSc1ccc(S(=O)(=O)N2CCN(Cc3ccccc3)CC2)cn1	-4	7	10	21	-2	·	·	·
COc1cccc(-c2cc3nc(-c4ccccc4)cc(N4CCCC(O)C4)n3n2)c1 (stereo unspecified)	-1	-7	-4	1	47*	23	0	-14
CC(NC(=O)COC(=O)/C=C/c1ccc(Cl)cc1)c1ccccc1 (stereo unspecified)	0	-16	3	15	48*	15	-1	-11
CSc1ccc(CCNC(=O)c2ccc(CS(=O)Cc3ccc(Cl)cc3)o2)cc1 (stereo unspecified)	5	5	-16	17	54*	7	0	-12
CCOC(=O)C1=CCN(S(=O)(=O)c2ccccc2C)C1c1cccc(Br)c1 (stereo unspecified)	·	·	17	·	67*	25	-1	-13
Cc1ccc(C)c(S(=O)(=O)N2CCN(C(=O)CCNC(=O)c3ccc(Br)cc3)CC2)c1	-2	20	3	6	75*	33	1	2
Cc1ccc(N2CCN(C(=O)c3cc(-c4ccc(F)cc4)[nH]c3C)CC2C)cc1 (stereo unspecified)	-1	-23	8	-16	53*	33	1	6
CCc1ccc(Oc2coc3cc(OCC(=O)Nc4cc(C)ccc4C)ccc3c2=O)cc1	4	15	-5	2	52*	11	0	-11
